MT1-MMP txn act – activates MT1-MMP transcription | activation factor at 10 µM | 86,000 compounds, 0.16% hits | HT1080 MT1-MMP promoter luciferase reporter, luminescence, overnight; hits give high values;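 active = activation factor of at least 2 for MT1-MMP transcription at 10 µM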
Jurkat tox 60K – reduces viability or proliferation of Jurkat cells; Jurkat E6.1 viability, ATP luminescence, 48 h; inhibition, % at 4 µM; 56,000 compounds, 1.2% hits; AID 463;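 active = inhibition above the mean inhibition of all tested compounds plus 3 SD, cut at about 28% in these data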
RORA act – RORA (human) activation | P35398 | activation, % at 10 µM | CHO-K1 Gal4-RORA LBD luciferase reporter, luminescence; percent increase over mock-subtracted basal signal | 65,000 compounds, 1.5% hits | AID 560;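 active = activation above the mean of all tested compounds plus 3 SD, cut at about 49% in these data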
SF-1 act – SF-1 (human) activation; Q13285; 65,000 compounds, 1.9% hits; AID 522; activation, % at 10 µM; CHO-K1 Gal4-SF-1 LBD luciferase reporter; % increase over DMSO SF-1-specific signal;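 active = activation above the mean activation of all tested compounds plus 3 SD, cut at about 50% in these data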
Target sequence (Q13285 whole entry, looked up, the tested form may be a part): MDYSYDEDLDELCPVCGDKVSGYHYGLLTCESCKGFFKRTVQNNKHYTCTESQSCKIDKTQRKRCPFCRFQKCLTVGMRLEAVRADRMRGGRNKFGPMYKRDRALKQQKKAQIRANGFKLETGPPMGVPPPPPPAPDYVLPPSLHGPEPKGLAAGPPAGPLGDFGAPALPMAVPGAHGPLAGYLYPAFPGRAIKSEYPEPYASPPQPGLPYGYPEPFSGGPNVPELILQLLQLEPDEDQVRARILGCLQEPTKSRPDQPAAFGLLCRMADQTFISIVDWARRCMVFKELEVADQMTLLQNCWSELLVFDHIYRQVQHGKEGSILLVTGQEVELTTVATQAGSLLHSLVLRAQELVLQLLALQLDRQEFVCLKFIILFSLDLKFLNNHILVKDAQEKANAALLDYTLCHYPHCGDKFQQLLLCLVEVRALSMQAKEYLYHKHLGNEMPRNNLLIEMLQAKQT
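Assay system – CHO-K1 cells with Gal4–hSF-1 LBD chimera plus Gal4-driven luciferase · Quantity – 4,000 cells per well · Times – compound added 1 h post-seeding, 20 h exposure at 37 °C, 5% CO2 · Measured by – luciferase light emission · Benchmarks – DMSO and mock-transfected background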
HEK293 NFkB inh – lowers PMA/ionomycin-induced NF-kB signal in HEK293 cells | HEK-293 NF-kB luciferase reporter, luminescence | inhibition, % at 3 µM | 62,000 compounds, 0.21% hits | AID 465;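 active = inhibition above the mean of all tested compounds plus 3 SD, cut at about 40% in these data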
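System – HEK-293 cells with stable firefly luciferase reporter driven by four HIV NF-kB elements · Doses – one dose, 3 µM · Schedule – 1 h compound pre-incubation, 16 h PMA/ionomycin at 37 °C · Technique – luminescence from luciferase substrate reagent · Measure – percent inhibition normalized per plate to DMSO and reference-inhibitor controls · Replicates – tested once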
Numbers stand for hits; 0 = inactive; - = no result shown. This is a sample that favours compounds with a hit; in the whole collection about 2.8% have one here.

SMILES	MT1-MMP txn act	Jurkat tox 60K	RORA act	SF-1 act	HEK293 NFkB inh
CCSc1nnc(-c2ccc(Cl)cc2Cl)o1	0	0	0	54	0
CCOC(=O)c1[nH]c2ccc(OC)cc2c1NC(C)=O	0	0	0	0	0
CNc1nc2c(c(=O)n(C)c(=O)n2C)n1Cc1ccccc1	0	44.6	0	0	0
COC(=O)c1c(NC(C)=O)sc2c1CCCC2	0	0	0	0	0
CCN(CC)CCOC(=O)c1ccc(N=CC2=C(O)CC(C)(C)CC2=O)cc1	0	0	0	0	0
Cn1c(=O)c2c(nc(NCc3ccco3)n2C/C=C/c2ccccc2)n(C)c1=O	0	49.3	0	0	0
CCCCNC(=O)C1CCN(Cc2ccc(OCc3ccccc3)cc2)CC1	2	-	-	-	-
Nc1nc(CSc2n[nH]c(-c3ccccc3)n2)nc(Nc2ccccc2)n1	0	0	71.8	0	0
c1coc(-c2nn3c(-c4ccco4)nnc3s2)c1	0	0	0	0	0
CCCCN(C)S(=O)(=O)c1ccc(C(=O)Nc2nnc(-c3cccs3)o2)cc1	0	28.3	0	0	0
Nc1n[nH]c(-c2ccccc2)n1	0	-	-	-	-
CC(=O)Nc1cccc(NC(=O)c2oc3ccccc3c2C)c1	-	0	0	51.0	0
O=C(NCC1COc2ccccc2O1)c1ccc(Cl)cc1 (centres undefined)	0	0	0	59.5	0
COc1ccccc1CN(Cc1cc2cc(C)ccc2[nH]c1=O)Cc1nnnn1CC1CCCO1 (centres undefined)	0	0	0	0	0
Cc1ncoc1C(=O)Nc1cccc(Cl)c1	0	0	0	0	0
Cc1cccc(Cn2c(NCC(C)O)nc3c2c(=O)n(C)c(=O)n3C)c1 (centres undefined)	0	39.0	0	0	0
O=c1oc2c3c4c(cc2cc1-c1nc2ccccc2[nH]1)CCCN4CCC3	0	0	52	0	0
Cn1c(CN2CCCC2)nc2cc(NC(=O)c3ccco3)ccc21	0	0	0	50	0
COc1ccccc1N1CCN(c2ncnc3c2oc2ccccc23)CC1	0	0	56	0	0
CCCn1c(NCc2cc(C)ccc2O)nc2ccccc21	0	-	-	-	-
COc1ccc2c(c1)-c1nc(NC(=O)c3cccs3)sc1CC2	0	0	0	0	0
CCOc1ccc2nc(N3CCCCCC3)sc2c1	0	0	0	58	0
CCCCCOc1ccc(NS(C)(=O)=O)cc1	0	0	64	0	0
COc1ccc(Nc2nc(N)nc(CSc3n[nH]c(-c4ccccc4)n3)n2)cc1	0	0	0	0	0
O=C1C(C=NCc2cccnc2)=C(O)c2ccccc21	0	0	53	0	0
SMILES	MT1-MMP txn act	Jurkat tox 60K	RORA act	SF-1 act	HEK293 NFkB inh
Cc1ccc(-c2nc(Nc3ccccc3)n[nH]2)cc1	0	0	63.1	64.5	0
COc1cc(NC(=O)c2cc3ccccc3o2)c(OC)cc1Br	0	0	0	0	0
CCCc1nc(Nc2nc3ccccc3o2)nc(C)c1C(=O)OCC	0	0	49	81	0
CC(=O)Nc1ccc(SCC(=O)c2cc(C)n(Cc3cccs3)c2C)cc1	-	0	0	0	0
CN(C)/C=N/c1c(C#N)cnn1-c1ccc(C(F)(F)F)cn1	0	0	0	0	0
CC(=O)Nc1ccc(-c2cn3ccsc3n2)cc1	0	0	0	0	0
COc1ccccc1CN(Cc1cc2cc(C)cc(C)c2[nH]c1=O)Cc1nnnn1CC1CCCO1 (centres undefined)	0	0	54	0	0
CCOC(=O)NC1(Nc2ccc(Cl)cn2)Oc2ccccc2O1	0	33	0	0	0
O=C(COc1cccc2cccnc12)Nc1nccs1	0	0	74.9	0	0
CC(=O)Nc1ccc(-c2cc3ccccc3o2)cc1	0	-	0	61.4	-
CCSc1nnc(-c2ccc(OC)cc2)o1	0	0	90	0	0
O=C(Nc1nnc(-c2cccs2)o1)c1cccc(F)c1	0	74.6	0	0	0
COc1ccc(-c2nnc(NC(=O)c3ccc(S(=O)(=O)N4COCC4(C)C)cc3)o2)cc1	0	101.3	0	0	0
CC(C)NC(=O)c1cc(-c2ccc(Br)cc2)on1	5.1	0	66.2	0	0
CCOc1ccc(OCC)c(NC(=O)CSc2nc3c(c(=O)n(C)c(=O)n3C)n2C(C)C)c1	0	0	0	100.9	0
Clc1ccc(OCc2nnc(-c3ccccc3Br)o2)cc1	0	0	0	0	0
CNC(=O)N(C1=NCC(C)S1)c1ccc(F)cc1F (centres undefined)	0	0	0	0	0
O=C(Nc1cccc(Cl)c1)N1CCN(Cc2ccccc2)CC1	0	0	73.2	85.1	0
COc1ccc2c(c1OC)C(=O)N(c1ccccn1)C2	0	0	52	69	0
Cn1cnc2cc(NC(=O)c3ccco3)ccc21	0	0	0	0	0
Cn1c(=O)c2c(nc(NC(Cc3ccccc3)C(=O)O)n2Cc2ccccc2)n(C)c1=O (centres undefined)	0	0	0	0	0
O=C1CCCc2c1cc(C(=O)NC1CCSC1=O)c(=O)n2-c1ccccc1 (centres undefined)	-	-	0	0	0
COc1ccc(NC(=O)c2cc3ccccc3o2)cc1	0	0	53.1	54.4	0
O=C(CSc1nnc(-c2cccs2)o1)c1cccs1	0	0	0	98	0
CCCN(CCC)S(=O)(=O)c1ccc(C(=O)Nc2nnc(-c3cccc(OC)c3)o2)cc1	0	0	0	0	45.2
SMILES	MT1-MMP txn act	Jurkat tox 60K	RORA act	SF-1 act	HEK293 NFkB inh
CCC(C)N(CCNC(=O)CC1Oc2ccccc2NC1=O)C1CCCCC1 (centres undefined)	0	0	0	0	0
CCOC(=O)c1cc2cc(OC)ccc2[nH]1	0	-	0	73	-
Cc1ccc(S(=O)(=O)N2C(=O)CCC2C(=O)N2CCN(C)CC2)cc1 (centres undefined)	0	0	0	0	0
COc1ccccc1NC(=O)c1cc2ccccc2o1	2	-	-	-	-
Cc1ccc2oc(=O)n(CC(=O)O)c2c1	0	0	0	0	0
COc1ccc2c(c1OC)C(=O)N(c1cccc(C(F)(F)F)c1)C2	0	0	0	59	0
COC(=O)c1c(NC(=O)CC2SCC(C(=O)OC)NC2=O)sc2c1CCCC2 (centres undefined)	0	0	52	0	0
CCc1ccc2c(COC(=O)c3n[nH]c4ccccc34)cc(=O)oc2c1	0	0	0	58	0
CCN(CC)c1ccc(-c2nn3c(-c4ccccc4OC)nnc3s2)cc1	0	99	0	0	58
O=C1NC(c2ccc3c(c2)OCO3)Nc2ccccc21 (centres undefined)	0	0	63	72	0
CCOC(=O)N1CCN(CC(O)COC(CC)c2ccccc2)CC1 (centres undefined)	0	0	0	0	0
Cc1nc(SCC(=O)c2cccs2)c2oc3ccccc3c2n1	0	-	-	-	-
CSc1nsc(SCC(=O)Nc2cccc(C(C)=O)c2)n1	0	0	0	0	0
C=CCNc1nc(N2CCOCC2)c(C#N)c2c1CN(C)CC2	0	-	0	0	-
